In ChEMBL document CHEMBL1811814, “Synthesis and evaluation of indole, pyrazole, chromone and pyrimidine based conjugates for tumor growth inhibitory activities--development of highly efficacious cytotoxic agents” (Eur J Med Chem, 2010):

Key:
Type in all cases: functional
Parameters in all cases: scale not given: the % may be the effect or the level left
PC-3 = test: Growth inhibition of human PC3 cells assessed tumor cell growth at 10^-5 M
Method in brief: (§1)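 NCI 60-human-tumor-cell-line panel screen. Each compound was tested at a single concentration of 10^-5 M, and percent growth of tumor cells was recorded for each cell line. Growth inhibition was expressed from these percent-growth values.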

[1] = Growth inhibition of human Hs 578T cells assessed tumor cell growth at 10^-5 M; method in brief: as §1
M14 = test: Growth inhibition of human M14 cells assessed tumor cell growth at 10^-5 M; method in brief: as §1
DU-145 = test: Growth inhibition of human DU145 cells assessed tumor cell growth at 10^-5 M; method in brief: as §1
OVCAR-3 = test: Growth inhibition of human OVCAR3 cells assessed tumor cell growth at 10^-5 M; method in brief: as §1
SF-268 = test: Growth inhibition of human SF268 cells assessed tumor cell growth at 10^-5 M; method in brief: as §1
MDA-MB-231 = test: Growth inhibition of human MDA-MB-231 cells assessed tumor cell growth at 10^-5 M; method in brief: as §1
COLO 205 = test: Growth inhibition of human COLO205 cells assessed tumor cell growth at 10^-5 M; method in brief: as §1
Malme-3M = test: Growth inhibition of human MALME-3M cells assessed tumor cell growth at 10^-5 M; method in brief: as §1
HCT-15 = test: Growth inhibition of human HCT15 cells assessed tumor cell growth at 10^-5 M; method in brief: as §1
HOP-62 = test: Growth inhibition of human HOP62 cells assessed tumor cell growth at 10^-5 M; method in brief: as §1
T47D = test: Growth inhibition of human T47D cells assessed tumor cell growth at 10^-5 M
Method in brief: (§2)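 Single-dose screen at 10^-5 M across the 60 human tumor cell line panel, run to NCI standards. The value is the percent growth of each cell line in the presence of compound. Compounds active at this dose moved on to five-concentration testing (10^-4 to 10^-8 M).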

IGROV-1 = test: Growth inhibition of human IGROV1 cells assessed tumor cell growth at 10^-5 M; method in brief: as §1
BT-549 = test: Growth inhibition of human BT549 cells assessed tumor cell growth at 10^-5 M; method in brief: as §1
HOP-92 = test: Growth inhibition of human HOP92 cells assessed tumor cell growth at 10^-5 M; method in brief: as §1
HT-29 = test: Growth inhibition of human HT-29 cells assessed tumor cell growth at 10^-5 M; method in brief: as §1
A498 = test: Growth inhibition of human A498 cells assessed tumor cell growth at 10^-5 M; method in brief: as §1
SF-539 = test: Growth inhibition of human SF539 cells assessed tumor cell growth at 10^-5 M; method in brief: as §1
CCRF-CEM = test: Growth inhibition of human CCRF-CEM cells assessed tumor cell growth at 10^-5 M; method in brief: as §1
HCT-116 = test: Growth inhibition of human HCT116 cells assessed tumor cell growth at 10^-5 M; method in brief: as §1
NCI-H460 = test: Growth inhibition of human NCI-H460 cells assessed tumor cell growth at 10^-5 M; method in brief: as §1
NCI/ADR-RES = test: Growth inhibition of human NCI/ADR-RES cells assessed tumor cell growth at 10^-5 M; method in brief: as §1
HCC 2998 = test: Growth inhibition of human HCC2998 cells assessed tumor cell growth at 10^-5 M; method in brief: as §1
KM12 = test: Growth inhibition of human KM12 cells assessed tumor cell growth at 10^-5 M; method in brief: as §1
[2] = Growth inhibition of human […] cells assessed tumor cell growth at 10^-5 M; method in brief: as §1
TK-10 = test: Growth inhibition of human TK10 cells assessed tumor cell growth at 10^-5 M; method in brief: as §2
SK-MEL-2 = test: Growth inhibition of human SK-MEL-2 cells assessed tumor cell growth at 10^-5 M; method in brief: as §1
ACHN = test: Growth inhibition of human ACHN cells assessed tumor cell growth at 10^-5 M; method in brief: as §1
U-251 = test: Growth inhibition of human U251 cells assessed tumor cell growth at 10^-5 M; method in brief: as §2
NCI-H23 = test: Growth inhibition of human NCI-H23 cells assessed tumor cell growth at 10^-5 M; method in brief: as §1
SK-OV-3 = test: Growth inhibition of human SKOV3 cells assessed tumor cell growth at 10^-5 M; method in brief: as §1
SK-MEL-5 = test: Growth inhibition of human SK-MEL-5 cells assessed tumor cell growth at 10^-5 M; method in brief: as §1
CAKI-1 = test: Growth inhibition of human Caki1 cells assessed tumor cell growth at 10^-5 M; method in brief: as §1
RXF 393 = test: Growth inhibition of human RXF393 cells assessed tumor cell growth at 10^-5 M; method in brief: as §1
NCI-H322M = test: Growth inhibition of human NCI-H322M cells assessed tumor cell growth at 10^-5 M; method in brief: as §1
786-0 = test: Growth inhibition of human 786-0 cells assessed tumor cell growth at 10^-5 M; method in brief: as §1
SW-620 = test: Growth inhibition of human SW620 cells assessed tumor cell growth at 10^-5 M; method in brief: as §2
A549 = test: Growth inhibition of human A549 cells assessed tumor cell growth at 10^-5 M; method in brief: as §1
OVCAR-8 = test: Growth inhibition of human OVCAR8 cells assessed tumor cell growth at 10^-5 M; method in brief: as §1
UO-31 = test: Growth inhibition of human UO31 cells assessed tumor cell growth at 10^-5 M; method in brief: as §2
OVCAR-5 = test: Growth inhibition of human OVCAR5 cells assessed tumor cell growth at 10^-5 M; method in brief: as §1
UACC-257 = test: Growth inhibition of human UACC257 cells assessed tumor cell growth at 10^-5 M; method in brief: as §2
SN12C = test: Growth inhibition of human SN12C cells assessed tumor cell growth at 10^-5 M; method in brief: as §1
SNB-19 = test: Growth inhibition of human SNB19 cells assessed tumor cell growth at 10^-5 M; method in brief: as §2
NCI-H226 = test: Growth inhibition of human NCI-H226 cells assessed tumor cell growth at 10^-5 M; method in brief: as §1
NCI-H522 = test: Growth inhibition of human NCI-H522 cells assessed tumor cell growth at 10^-5 M; method in brief: as §1
MDA-MB-468 = test: Growth inhibition of human MDA-MB-468 cells assessed tumor cell growth at 10^-5 M; method in brief: as §1
UACC-62 = test: Growth inhibition of human UACC62 cells assessed tumor cell growth at 10^-5 M; method in brief: as §2
LOX IMVI = test: Growth inhibition of human LOXIMVI cells assessed tumor cell growth at 10^-5 M; method in brief: as §1
K562 = test: Growth inhibition of human K562 cells assessed tumor cell growth at 10^-5 M; method in brief: as §1
HL-60(TB) = test: Growth inhibition of human HL-60(TB) cells assessed tumor cell growth at 10^-5 M
Method in brief: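 HL-60(TB), part of the 60-line panel, tested at a single concentration of 10^-5 M. The read-out is percent tumor cell growth relative to untreated growth.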

MDA-MB-435 = test: Growth inhibition of human MDA-MB-435 cells assessed tumor cell growth at 10^-5 M; method in brief: as §1
MOLT-4 = test: Growth inhibition of human MOLT4 cells assessed tumor cell growth at 10^-5 M; method in brief: as §1
MCF7 = test: Growth inhibition of human MCF7 cells assessed tumor cell growth at 10^-5 M; method in brief: as §1
OVCAR-4 = test: Growth inhibition of human OVCAR4 cells assessed tumor cell growth at 10^-5 M; method in brief: as §1
SF-295 = test: Growth inhibition of human SF295 cells assessed tumor cell growth at 10^-5 M; method in brief: as §1
EKVX = test: Growth inhibition of human EKVX cells assessed tumor cell growth at 10^-5 M; method in brief: as §1
SNB-75 = test: Growth inhibition of human SNB75 cells assessed tumor cell growth at 10^-5 M; method in brief: as §2
SK-MEL-28 = test: Growth inhibition of human SK-MEL-28 cells assessed tumor cell growth at 10^-5 M; method in brief: as §1

C#CCN1C(=O)/C(=C\c2cn(CC#C)c3ccccc23)c2ccccc21
Activity (PC-3): 80%
Activity [1]: 105%
Activity (M14): 98.6%
Activity (DU-145): 109%
Activity (OVCAR-3): 102%
Activity (SF-268): 95.6%
Activity (MDA-MB-231): 82.7%
Activity (COLO 205): 77.9%
Activity (Malme-3M): 161%
Activity (HCT-15): 104%
Activity (HOP-62): 102%
Activity (T47D): 96.4%
Activity (IGROV-1): 91.2%
Activity (BT-549): 96.7%
Activity (HOP-92): 75.1%
Activity (HT-29): 101%
Activity (A498): 101%
Activity (SF-539): 91.5%
Activity (CCRF-CEM): 86%
Activity (HCT-116): 97.4%
Activity (NCI-H460): 98.6%
Activity (NCI/ADR-RES): 106%
Activity (HCC 2998): 107%
Activity (KM12): 101%
Activity [2]: 90.9%
Activity (TK-10): 112%
Activity (SK-MEL-2): 99.8%
Activity (ACHN): 92.7%
Activity (U-251): 98.4%
Activity (NCI-H23): 92%
Activity (SK-OV-3): 97.8%
Activity (SK-MEL-5): 91%
Activity (CAKI-1): 120%
Activity (RXF 393): 126%
Activity (NCI-H322M): 110%
Activity (786-0): 109%
Activity (SW-620): 102%
Activity (A549): 98.9%
Activity (OVCAR-8): 95.6%
Activity (UO-31): 74.9%
Activity (OVCAR-5): 101%
Activity (UACC-257): 97.8%
Activity (SN12C): 89.2%
Activity (SNB-19): 96.7%
Activity (NCI-H226): 86.5%
Activity (NCI-H522): 96.6%
Activity (MDA-MB-468): 133%
Activity (UACC-62): 78.4%
Activity (LOX IMVI): 103%
Activity (K562): 87.4%
Activity (HL-60(TB)): 101.9%
Activity (MDA-MB-435): 114%
Activity (MOLT-4): 87.3%

CC1=NN(c2cccc(Cl)c2)C(=O)/C1=C\c1cn(S(=O)(=O)c2ccc(C)cc2)c2ccccc12
Activity [1]: 115.57%
Activity (M14): 82.05%
Activity (DU-145): 114.18%
Activity (OVCAR-3): 110.25%
Activity (SF-268): 103.69%
Activity (MDA-MB-231): 85.37%
Activity (COLO 205): 142.35%
Activity (Malme-3M): 114.11%
Activity (HCT-15): 105.27%
Activity (MCF7): 113.07%
Activity (HOP-62): 62.28%
Activity (T47D): 91.46%
Activity (BT-549): 111.59%
Activity (OVCAR-4): 103.09%
Activity (SF-295): 114.23%
Activity (HT-29): 122.1%
Activity (A498): 117.06%
Activity (SF-539): 114%
Activity (CCRF-CEM): 134.54%
Activity (HCT-116): 88.23%
Activity (NCI-H460): 119.39%
Activity (NCI/ADR-RES): 85.11%
Activity (EKVX): 97.98%
Activity (HCC 2998): 88.49%
Activity (KM12): 109.5%
Activity [2]: 113.1%
Activity (TK-10): 166.55%
Activity (SNB-75): 89.33%
Activity (SK-MEL-2): 113.68%
Activity (ACHN): 97.51%
Activity (U-251): 102.73%
Activity (NCI-H23): 83.92%
Activity (SK-OV-3): 105.37%
Activity (SK-MEL-28): 125.16%
Activity (SK-MEL-5): 105.66%
Activity (CAKI-1): 87.81%
Activity (RXF 393): 137.02%
Activity (NCI-H322M): 105.18%
Activity (786-0): 94.95%
Activity (SW-620): 98.36%
Activity (A549): 108.98%
Activity (OVCAR-8): 107.68%
Activity (UO-31): 78.22%
Activity (OVCAR-5): 88.09%
Activity (UACC-257): 114.55%
Activity (SN12C): 97.46%
Activity (SNB-19): 114.11%
Activity (NCI-H226): 79.93%
Activity (NCI-H522): 107.2%
Activity (MDA-MB-468): 118.75%
Activity (UACC-62): 86.46%
Activity (LOX IMVI): 97.36%
Activity (K562): 138.24%
Activity (HL-60(TB)): 114.07%
Activity (MDA-MB-435): 105.48%
Activity (MOLT-4): 173.14%
